Only some compounds are listed: those with a hit (about 1.6% of all), similar ones and a draw of the others.
SR-BI HDL uptake = inhibitors of mouse SR-BI mediated HDL lipid uptake | Q61009 | ldlA[mSR-BI] CHO cells, DiI-HDL uptake fluorescence, 3 h | inhibition, % at 12.5 µM | 0.96% of 320,000 active | AID 488896;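 active = mean replicate inhibition of at least 70% and a set share of replicates each scoring 70 or more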;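 also: 0% = median of neutral control wells and 100% = median of positive control wells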
Target sequence (Q61009 whole entry, looked up): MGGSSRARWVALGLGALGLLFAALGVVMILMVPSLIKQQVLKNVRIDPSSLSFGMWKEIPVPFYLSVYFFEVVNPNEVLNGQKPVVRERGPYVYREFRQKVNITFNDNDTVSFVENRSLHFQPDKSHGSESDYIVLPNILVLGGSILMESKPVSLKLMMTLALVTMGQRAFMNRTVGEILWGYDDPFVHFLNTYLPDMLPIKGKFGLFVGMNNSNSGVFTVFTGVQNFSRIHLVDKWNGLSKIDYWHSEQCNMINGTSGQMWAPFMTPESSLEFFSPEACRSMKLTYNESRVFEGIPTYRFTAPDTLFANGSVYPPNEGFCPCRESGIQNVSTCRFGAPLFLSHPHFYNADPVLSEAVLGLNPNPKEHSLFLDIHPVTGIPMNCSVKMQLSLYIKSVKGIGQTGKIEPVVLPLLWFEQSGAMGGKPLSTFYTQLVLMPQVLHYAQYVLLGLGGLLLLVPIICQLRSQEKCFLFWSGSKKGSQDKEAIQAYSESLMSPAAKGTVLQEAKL
SR-BI DiI-HDL act = enhances SR-BI lipid uptake from DiI-HDL; activation, % at 12.5 µM; 0.096% of 320,000 active; AID 504775; CHO ldlA[mSR-BI] cells, DiI-HDL uptake fluorescence, 3 h; 100 = double the neutral-control signal;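 active = mean replicate activation of at least 60% and every replicate at or above 60%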;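 also: 0% = median plate neutral-control signal and 100% = twice that signal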
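System: LDL receptor-deficient CHO ldlA cells overexpressing murine SR-BI | Timing: 3 h uptake period with compound, 37 °C | Medium: HEPES-buffered (25 mM, pH 7.4) F12 plus 0.5% BSA | Dosing: Single-point compound dose | Signal: Bottom-read fluorescence, 550/595 nm | Read-out: Retained DiI signal reflecting DiI-HDL uptake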
Vif imaging = HIV Vif inhibition; 0.35% of 340,000 active; HEK293T cells, Vif self-association by quenched fluorescence, imaging, 24 h; AID 602346; inhibition, % at 7.49 µM; in the data active = inhibition above about 50%, passing the limit was not always enough
H9c2 TAG inh = inhibitors of triacylglycerol accumulation | H9c2 cells, Nile Red lipid (TAG) fluorescence; cells loaded with 200 µM oleic acid | inhibition, % at 12.5 µM | 0.66% of 230,000 active | AID 651582;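 active = pattern-corrected inhibition of lipid staining of at least 50% with the nuclear-stain viability signal not falling by more than 50%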;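 also: 0% = DMSO wells and 100% = triacsin C control wells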
A1 inh = inhibitors of the anti-apoptotic protein A1, read as caspase activation. 0.066% of 330,000 active. AID 2462. MEF A1-2A-BIM cells, Caspase-Glo 3/7 luminescence, 3 h; percent of clofoctol response, vehicle zero. caspase activation, % (test concentration not listed);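 active = over half of replicate activation scores above 10%, or exactly half above 10 with the replicate mean above 10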
DiI quencher = counter-screen for SR-BI lipid transfer inhibitors: DiI fluorescence quenchers. cell-free DiI-HDL fluorescence quenching, 30 min. shares compounds with SR-BI HDL uptake. 20% of 470 active. AC50, µM (doses to about 35 µM), for inactives: at the highest dose activity change, negative = quenching;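 active = quenching, a falling signal, with AC50 below a set limit tied to the top valid dose, actives reach about 32 µM in these data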
H9c2 TAG conf = triacylglycerol accumulation inhibition, confirmation | inhibition, % at 12.5 µM | H9c2 lipid accumulation, Nile Red fluorescence; cells loaded with 200 µM oleic acid | 71% of 990 active | shares compounds with H9c2 TAG inh;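 active = mean inhibition across replicates of 40% or more; inactive = mean inhibition below 40%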;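 also: plate controls were DMSO only wells for no effect and Triacsin C treated wells for full effect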
* hit, by the source's call; ? = inconclusive; . = no result shown.

SMILES	SR-BI HDL uptake	SR-BI DiI-HDL act	Vif imaging	H9c2 TAG inh	A1 inh	H9c2 TAG conf	others
Cc1ccc(-c2nn(-c3ccccc3)cc2/C=C/C(=O)OCC(=O)NC2CC2)o1	72*	-72	-5	20	1	.	DiI quencher=11%
COc1cc(/C=N\NC(=O)c2ccc(-c3ccccc3)cc2)cc(OC)c1OC(C)=O	49	.	.	.	1	.
NC(=O)c1nsc(C(=O)N(CC(=O)NCc2ccccc2)c2ccc(F)cc2)c1N	19	-19	3	.	1	.
CCN(CC)S(=O)(=O)c1cc(C(=O)Nc2cc(Cl)ccc2N2CCN(C)CC2)ccc1Cl	-18	18	13	.	-1	.
COc1cc(C2=NOC(C(=O)NCc3cccs3)C2)cc(OC)c1OC (configuration not stated)	-8	8	?	52*	0	63*
O=C(O)/C=C/c1ccc(-n2ccnc2)cc1	.	.	.	-7	0	.
CCN(CC)CCNC1=NCCn2c1cc1cc(OC)ccc12	-7	7	?	16	0	.
O=C(NCCC1=CCCCC1)C1CCN(C(=O)Nc2ccccc2)CC1	49	-49	21	51*	0	33
CC(C)(C)c1ccc(C(=O)OCC(=O)Nc2cccc(S(=O)(=O)NC3=NCCC3)c2)cc1	.	.	4	14	.	.
O=C(Nc1cccc(S(=O)(=O)NC2=NCCCCC2)c1)c1cc(-c2ccc(Cl)cc2)nc2ccccc12	45	-45	-6	.	-1	.
N#Cc1ccccc1S(=O)(=O)N1CCN(C(=O)C2CC(=O)N(c3ccc4c(c3)OCCO4)C2)CC1 (configuration not stated)	-1	1	10	10	0	.	DiI quencher=-10%
Cc1ccc(CCNC(=O)C2CCN(C(=O)c3sccc3-n3cccc3)CC2)cc1	50	-50	-1	-16	0	.	DiI quencher=-2%
COc1cccc(/C=C/C(=C2/C(=O)N(c3ccccc3)N=C2C)c2ccc(C)cc2)c1OC	8	-8	-1	112*	2	129*
Nc1ccc(Nc2nc(-c3cc4ccccc4oc3=O)cs2)cc1	31	-31	-5	22	0	.
COc1ccc(NC(=O)C2(C)Cc3c(-c4cccc(C(N)=O)c4)ccnc3O2)cn1 (configuration not stated)	.	.	5	50*	.	55*
Cc1nc(SCC(=O)N2CCN(c3ccccc3)CC2)n[nH]1	.	.	-4	.	0	.
O=C(Cc1ccc([N+](=O)[O-])cc1)NNC(=O)c1cccs1	-9	9	8	.	1	.
COc1cc(CNC(=O)Nc2nc(C(N)Cc3ccc(C(F)(F)F)cc3)cs2)cc(OC)c1OC (configuration not stated)	.	.	.	76*	.	88*
CCCCCc1cc(=O)oc2c(C(CCN(CC)CC)c3ccc(N(C)C)cc3)c(OC)cc(OC)c12 (configuration not stated)	-8	8	-3	72*	0	61*
COc1cc(NC(=O)c2ccco2)c(OC)cc1NC(=O)CCC(=O)Nc1cccc(C)c1C	52	-52	-12	56*	0	52*
COc1cc(OC)c2c(-c3ccccc3)cc(=O)oc2c1C(CCN1CCCCC1)c1ccc(N(C)C)cc1 (configuration not stated)	-8	8	-2	68*	-1	55*
CN1CCC2CC1c1cc(-c3ccc(C(F)(F)F)cc3)ccc12 (configuration not stated)	-12	12	.	8	.	.	DiI quencher=-5%
CCOC(=O)c1cccc(NC(=O)Nc2cc(OC)ccc2OC)c1	109*	-109	-4	47	1	.	DiI quencher=4.8µM*
O=C(Nc1ccc(-c2csc(Nc3ccccc3)n2)cc1)c1cccc(C(F)(F)F)c1	114*	-114	18	75*	-1	83*	DiI quencher=1.5µM*
CC1(C)CCCN(C(=O)c2ccc3c(c2NCCO)C(=O)c2ccccc2C3=O)C1	22	-22	-12	.	0	.
SMILES	SR-BI HDL uptake	SR-BI DiI-HDL act	Vif imaging	H9c2 TAG inh	A1 inh	H9c2 TAG conf	others
CCC(C)NCCOCCOc1ccc(Cl)c2ccccc12 (configuration not stated)	7	-3	-2	53*	1	45*
COc1cc(C2CC(=O)c3c([nH]c(C(=O)OCCOC(C)C)c3C)C2)cc(OC)c1OC (configuration not stated)	82*	-82	-7	-26	-1	.	DiI quencher=-2%
O=C(NCCC1=CCCCC1)C1CCN(S(=O)(=O)N2CCCC2)CC1	-14	14	43	-7	0	.
O=C(Nc1nc2ccc(C(=O)N3CCCCC3)cc2s1)C1CCCCC1	1	-1	-5	64*	0	68*
COc1cc(C2c3cc4c(cc3OC(C)(N3CCCC3)C2C)OCO4)cc(OC)c1OC (configuration not stated)	-9	9	-9	56*	.	56*
CC(C)(C)C(=O)Nc1sc2c(c1-c1nc3ccccc3[nH]1)CCCC2	104*	-104	.	.	1	.	DiI quencher=9µM*
CC(=O)c1cccc(NC(=O)C2(C)Cc3c(-c4cccc(C(N)=O)c4)ccnc3O2)c1 (configuration not stated)	.	.	0	7	.	.
COc1ccc(C2/C(=C(/O)c3ccc4c(c3)CC(C)O4)C(=O)C(=O)N2CCN2CCOCC2)cc1OC (configuration not stated)	-28	28	3	9	.	.
CC(=O)OCC1=C(C(=O)OC(C)(C)C)N2C(=O)[C@@H](NC(=O)Cc3ccccc3)[C@H]2SC1	30	-30	-6	2	.	.
COC(=O)c1c(C)c2c(C)cc3ccccn3c-2c1C(=O)OC	1	-1	.	.	0	.
CC(=O)c1c(Cl)nc2ccc(Br)cc2c1-c1ccccc1	18	-18	13	.	0	.
O=C(C1CCN(C2CCN(CC3CC=CCC3)CC2)CC1)N1CCOCC1 (configuration not stated)	.	.	9	9	1	.
CN(C)c1ccc(/C=C2\Oc3ccc(C#Cc4cccc(N)c4)cc3C2=O)cc1	?	-70	63*	13	-1	.	DiI quencher=-14%
CS(=O)(=O)c1ccc(C(=O)OCC(=O)N(CCc2ccccc2)Cc2ccccc2)cc1	-9	9	9	2	0	.
Cc1cc(C(=O)N/N=C/c2c(C)[nH]n(-c3ccccc3)c2=O)n[nH]1	33	-33	6	.	1	.
